Measurements: ChEMBL document CHEMBL3297702, “Improving photodynamic inactivation of bacteria in dentistry: highly effective and fast killing of oral key pathogens with novel tooth-colored type-II photosensitizers” (J Med Chem, 2014)
The source made the active and inactive calls. The rule behind the calls is not given here.

Columns and labels:
[1] = Stability of the compound in D2O assessed as aggregation at 1 to 20 mM by NMR analysis; format: physicochemical; settings: 20000 µM
How it was run: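 ¹H NMR, aromatic region, in D2O at 1, 5, 10 and 20 mM; shifts referenced to external TMS, 1 ppm = 400 Hz; spectra compared across concentrations for dimerisation.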

Actinomyces naeslundii [2] = assay: Photodynamic inactivation of Actinomyces naeslundii T14V assessed as reduction of log10 CFU at 1 to 250 uM preincubated for 10 secs followed by irradiation with 50 j/cm'2 for 40 secs measured after 48 hrs by agar plating method; format: functional, organism-based
How it was run: (§1)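 A. naeslundii T14V grown overnight at 37 °C, shaken, aerobically in BHI broth. Harvested at stationary phase, resuspended in PBS to 10^7–10^8 bacteria/mL (OD600). Mixed 1:1 with PS (final 0–250 µM) or water, 10 s incubation, then blue photopolymerizer light (1260 ± 50 mW/cm2) or dark. Tenfold dilutions plated on blood agar, aerobic 37 °C 48 h, CFU counted; medians of three independent experiments in triplicate.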

[3] = Stability of the compound in D2O assessed as aggregate formation by measuring shift of spectrum in aromatic region at > 0.5 ppm at 50 to 90 degC by NMR analysis; format: physicochemical
Streptococcus mutans [4] = assay: Toxicity in Streptococcus mutans ATCC 25175 assessed as reduction of log10 CFU at 1 to 250 uM incubated for 10 secs under dark condition measured after 48 hrs by agar plating method
How it was run: (§2)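 Dark controls. Overnight BHI cultures (EF, SM, AN aerobic; AA anaerobic; 37 °C) were washed into PBS at 10^7–10^8 cells/mL. They were mixed 1:1 with photosensitizer at final 0–250 µM and incubated 10 s, 7.5 min or 15 min, then kept in the dark for 20, 40 or 120 s. Tenfold dilutions were plated: EF on Mueller-Hinton agar, aerobic 24 h; SM on BHI agar, aerobic 48 h; AN on blood agar, aerobic 48 h; AA on BHI agar, anaerobic 48 h; all at 37 °C. CFU were compared with untreated controls; medians of three independent experiments in triplicate.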

Actinomyces naeslundii [5] = assay: Toxicity in Actinomyces naeslundii T14V assessed as reduction of log10 CFU at 1 to 250 uM incubated for 10 secs under dark condition measured after 48 hrs by agar plating method; format: organism-based; settings: in vivo; how it was run: as §2
[6] = tested on: Aggregatibacter actinomycetemcomitans; assay: Toxicity in Aggregatibacter actinomycetemcomitans ATCC 43718 assessed as reduction of log10 CFU under dark condition at 1 to 250 uM incubated for 10 secs under dark condition measured after 48 hrs by agar plating method; design: species or system Y4; how it was run: as §2
Streptococcus mutans [7] = assay: Photodynamic inactivation of Streptococcus mutans ATCC 25175 assessed as reduction of log10 CFU at 100 uM incubated prior to irradiation with 50 j/cm'2 for 40 secs measured after 48 hrs by agar plating method (reference value: <1 no unit); format: functional
Actinomyces naeslundii [8] = assay: Photodynamic inactivation of Actinomyces naeslundii T14V assessed as reduction of log10 CFU at 5 uM incubated prior to irradiation with 50 j/cm'2 for 40 secs measured after 48 hrs by agar plating method (reference value: <1 no unit); format: functional; how it was run: as §1
Actinomyces naeslundii [9] = assay: Photodynamic inactivation of Actinomyces naeslundii T14V assessed as reduction of log10 CFU at 10 uM incubated prior to irradiation with 150 j/cm'2 for 120 secs measured after 48 hrs by agar plating method (reference value: <1 no unit); format: functional; how it was run: as §1
Enterococcus faecalis [10] = assay: Photodynamic inactivation of biofilm of Enterococcus faecalis ATCC 29212 monospecies assessed as reduction of log10 CFU at 100 uM preincubated for 60 mins followed by irradiation with 600 mW/cm'2 for 120 secs measured after 24 hrs by agar plating method; format: functional
Enterococcus faecalis [11] = assay: Toxicity in Enterococcus faecalis ATCC 29212 assessed as reduction of log10 CFU at 1 to 250 uM incubated for 10 secs to 15 mins under dark condition measured after 24 hrs by agar plating method; format: organism-based; settings: in vivo; how it was run: as §2
Streptococcus mutans [12] = assay: Toxicity in Streptococcus mutans ATCC 25175 assessed as reduction of log10 CFU at 1 to 250 uM incubated for 10 secs to 15 mins under dark condition measured after 48 hrs by agar plating method; how it was run: as §2
Actinomyces naeslundii [13] = assay: Toxicity in Actinomyces naeslundii T14V assessed as reduction of log10 CFU at 1 to 250 uM incubated for 10 secs to 15 mins under dark condition measured after 48 hrs by agar plating method; format: organism-based; settings: in vivo; how it was run: as §2
[14] = tested on: Aggregatibacter actinomycetemcomitans; assay: Toxicity in Aggregatibacter actinomycetemcomitans ATCC 43718 assessed as reduction of log10 CFU under dark condition at 1 to 250 uM incubated for 10 secs to 15 mins under dark condition measured after 48 hrs by agar plating method; design: species or system Y4; how it was run: as §2
Enterococcus faecalis [15] = assay: Photodynamic inactivation of biofilm of Enterococcus faecalis ATCC 29212 polyspecies assessed as reduction of log10 CFU at 100 uM preincubated for 60 mins followed by irradiation with 600 mW/cm'2 for 120 secs measured after 24 hrs by agar plating method; format: functional
Actinomyces naeslundii [16] = assay: Photodynamic inactivation of biofilm of Actinomyces naeslundii T14V monospecies assessed as reduction of log10 CFU at 100 uM preincubated for 60 mins followed by irradiation with 600 mW/cm'2 for 120 secs measured after 28 hrs by agar plating method; format: functional
Actinomyces naeslundii [17] = assay: Photodynamic inactivation of biofilm of Actinomyces naeslundii T14V polyspecies assessed as reduction of log10 CFU at 100 uM preincubated for 60 mins followed by irradiation with 600 mW/cm'2 for 120 secs measured after 28 hrs by agar plating method; format: functional

Row | SMILES | Stability [1] | Activity (Actinomyces naeslundii [2]) | Activity [3] [mM] | Activity (Streptococcus mutans [4]) | Activity (Actinomyces naeslundii [5]) | Activity [6] | log10cfu (Streptococcus mutans [7]) | log10cfu (Actinomyces naeslundii [8]) | log10cfu (Actinomyces naeslundii [9]) | log10cfu (Enterococcus faecalis [10]) | Activity (Enterococcus faecalis [11]) | Activity (Streptococcus mutans [12]) | Activity (Actinomyces naeslundii [13]) | Activity [14] | log10cfu (Enterococcus faecalis [15]) | log10cfu (Actinomyces naeslundii [16]) | log10cfu (Actinomyces naeslundii [17])
1 | C[N+](C)(C)CC1=Cc2cccc3cccc(c23)C1=O.[Cl-] | Unstable | Active | 70 | – | – | – | – | – | – | – | – | – | – | – | – | – | –
2 | C[N+](C)(CCO)CC1=Cc2cccc3cccc(c23)C1=O.[Cl-] | – | – | – | Non-toxic | Non-toxic | Non-toxic | >6 | <3 | <5 | – | – | – | – | – | – | – | –
3 | O=C1C(C[n+]2ccccc2)=Cc2cccc3cccc1c23.[Cl-] | – | Active | – | – | – | – | >6 | <5 | – | >5 | Non-toxic | Non-toxic | Non-toxic | Non-toxic | >5 | >5 | >5
